Laboratory results: ChEMBL document CHEMBL1149903, “Synthesis and biological evaluation of thiobenzanilides as anticancer agents” (Bioorg Med Chem, 2008)
The source made the active and inactive calls. The rule behind the calls is not given here.

Assays:
A-375 [1] = experiment: Induction of apoptosis in human A375 cells assessed as increase in intracellular H2O2 release at 10 uM after 4 hrs
A-375 [2] = experiment: Cell cycle arrest in human A375 cells assessed as accumulation at G2/M phase at 10 uM after 24 hrs by flow cytometry; format: functional
In short: (§1)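 A375 cells exposed 24 h to 10 µM agent, DMSO control. Harvested by trypsinization, washed in PBS, fixed in ice-cold 70% ethanol 30 min. RNase A 1 mg/mL (with trisodium citrate) at 37 °C 30 min. Stained with PI/citrate/Triton X-100 DNA solution 30 min at room temperature in the dark. DNA content of 10,000 events read by flow cytometry; phase percentages calculated.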

A-375 [3] = experiment: Cytotoxicity against human A375 cells at 10 uM by MTS assay; format: functional; conditions: read-out: Survival
In short: (§2)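 MTS proliferation assay. Cells were seeded at 2500 cells/well and incubated overnight, then exposed to compound at 10 µM for 24 h. MTS tetrazolium premixed with phenazine ethosulfate was then added and incubated 1–2 h at 37 °C. Absorbance was read at 490 nm against a 690 nm reference. Value reported is survival as % of control.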

A-375 [4] = experiment: Cell cycle arrest in human A375 cells assessed as accumulation at G1 phase at 10 uM after 24 hrs by flow cytometry; format: functional
In short: as §1

K562 = experiment: Cytotoxicity against human K562 cells at 10 uM by MTS assay; format: functional; conditions: read-out: Survival
In short: as §2

A-375 [5] = experiment: Induction of apoptosis in human A375 cells assessed as caspase 3 activation at 10 uM after 24 hrs by Western blot analysis relative to control; format: functional, cell-based
In short: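 Lysates of A375 cells exposed 24 h to 10 µM agent; 40 µg protein per lane run on 10% SDS-PAGE and transferred to PVDF. Blocked in 5% skim milk in PBS-T, then probed with rabbit polyclonal anti-caspase-3 (p20 active form), with actin as loading control. HRP secondary and chemiluminescence detection; band amounts quantified by densitometry.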

A-375 [6] = experiment: Effect on intracellular ATP content in human A375 cells at 10 uM after 24 hrs by firefly luciferase luminescence relative to control; format: functional
In short: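 Intracellular ATP measured by firefly luciferin–luciferase bioluminescence (ATPlite kit). A375 cells treated 24 h with 10 µM agent, then lysed; debris removed by centrifugation and supernatant assayed. Relative ATP expressed as percentage of the 0 µM level.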

A-375 [7] = experiment: Induction of apoptosis in human A375 cells assessed as disruption of mitochondrial membrane potential at 10 uM after 24 hrs of labeling with rhodamine 123-dye by flow cytometry; format: functional, cell-based
In short: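 Exponentially growing A375 cells treated 24 h at 10 µM, then trypsinized and pelleted. Resuspended in rhodamine 123 (10 µg/mL) for 30 min at room temperature, washed twice in PBS and read at once by flow cytometry (FL-1, 530/30 nm band pass).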

A-375 [8] = experiment: Induction of apoptosis in human A375 cells assessed as increase in intracellular H2O2 release at 10 uM after 4 hrs in presence of catalase
A-375 [9] = experiment: Induction of apoptosis in human A375 cells assessed as annexin V-FITC cells at 10 uM after 24 hrs by annexin V-FITC and PI staining; format: functional
In short: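 After 24 h at 10 µM, 10⁶ A375 cells per sample were stained with annexin V-FITC and PI at the same time and analysed by flow cytometry. Annexin V⁺/PI⁻ cells were scored as early apoptotic and annexin V⁺/PI⁺ cells as necrotic.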

[10] = Cytotoxicity against human 293T cells at 10 uM by MTS assay; format: cell-based, HEK-293T; conditions: read-out: Survival
In short: as §2

A-375 [11] = experiment: Cell cycle arrest in human A375 cells assessed as accumulation at S phase at 10 uM after 24 hrs by flow cytometry; format: functional
In short: as §1

| SMILES | Activity (A-375 [1]) | Activity (A-375 [2]) [%] | viability at 10 µM (A-375 [3]) [%] | Activity (A-375 [4]) [%] | viability at 10 µM (K562) [%] | Activity (A-375 [5]) | Activity (A-375 [6]) [%] | Activity (A-375 [7]) | Activity (A-375 [8]) | Activity (A-375 [9]) [%] | viability at 10 µM [10] [%] | Activity (A-375 [11]) [%] |
| --- | --- | --- | --- | --- | --- | --- | --- | --- | --- | --- | --- | --- |
| O=[N+]([O-])c1ccc(C(=S)Nc2ccc(Br)cc2)cc1 | Active | 29 | 43 | 58.4 | 42.9 | Active | 66.1 | Active | inactive | 7.5 | 48.4 | 12.7 |
| O=[N+]([O-])c1ccc(NC(=S)c2ccc([N+](=O)[O-])cc2)cc1 | Active | 28.9 | 39.1 | 59.9 | 47.9 | Active | 83.6 | Active | inactive | 16.3 | 44 | 11.3 |
| O=C(Nc1ccc(C(F)(F)F)cc1)c1ccc([N+](=O)[O-])cc1 | – | – | 87.2 | – | 81.3 | – | – | – | – | – | 87.7 | – |
| O=C(Nc1ccc(Br)cc1)c1ccc([N+](=O)[O-])cc1 | – | – | 81.1 | – | 89.1 | – | – | – | – | – | 86.9 | – |
| O=[N+]([O-])c1ccc(C(=S)Nc2ccc(C(F)(F)F)cc2)cc1 | Active | 27.6 | 36.2 | 55.4 | 41.4 | Active | 63.1 | Active | inactive | 33 | 41.2 | 17.1 |
| O=C(Nc1ccc([N+](=O)[O-])cc1)c1ccc([N+](=O)[O-])cc1 | – | – | 70.5 | – | 71.3 | – | – | – | – | – | 85.2 | – |
